Our source for the EC50 and IC50 values is ChEMBL document CHEMBL1126916, “Cyclic GMP phosphodiesterase inhibitors. 1. The discovery of a novel potent inhibitor, 4-((3,4-(methylenedioxy)benzyl)amino)-6,7,8-trimethoxyquinazoline” (J Med Chem, 1993).

SMILES strings stand for the structures. Some results are limits rather than exact numbers.

Experiment [1] is filed under the species Sus scrofa. Briefly: Relaxant effect on PGF2-alpha precontracted pig coronary arteries. The experiment is classed as functional. The procedure, abridged: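 Porcine coronary arterial strips were equilibrated at 1 g resting tension. Intact endothelium was confirmed by 7 × 10^-9 M bradykinin relaxing strips precontracted with 50 mM KCl (final concentrations). Strips were then contracted with PGF2α, final 10^-6 M, and cumulative concentration–relaxation curves were built after a plateau. Relaxation was expressed as % of the PGF2α contraction. EC50 came from the log curve, mean ± SEM, n experiments.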

Experiment [2] addresses T1, Phosphodiesterase 4A (Sus scrofa, UniProt O77823).
T1 sequence (O77823 whole entry): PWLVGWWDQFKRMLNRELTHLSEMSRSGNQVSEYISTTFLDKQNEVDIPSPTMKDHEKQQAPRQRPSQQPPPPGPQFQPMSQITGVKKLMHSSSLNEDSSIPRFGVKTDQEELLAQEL
Briefly: Inhibition of cAMP specific phosphodiesterase from porcine coronary arteries. The conditions noted are these: in the assay text read “porcine aorta” for “porcine coronary arteries”. The procedure, abridged:
(§1)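 Isozymes were separated from porcine aorta: type II (cGMP-stimulated), type III, and type IV (cAMP-specific). Each used [3H]cAMP at 1 μM as substrate. Compounds were tested in DMSO diluted in assay buffer over 10^-8 to 10^-4 M, with final DMSO below 0.4% (v/v). IC50 came from log concentration–inhibition curves (at least three points), as means ± SEM from at least three experiments.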

Experiment [3] has as its target T1, Phosphodiesterase 4A. The experiment can be described thus: Inhibition of cAMP specific phosphodiesterase from porcine aorta.
The target of experiment [4] is T2, Phosphodiesterase 3A (Sus scrofa, UniProt Q9XSW7).
T2 sequence (Q9XSW7 whole entry): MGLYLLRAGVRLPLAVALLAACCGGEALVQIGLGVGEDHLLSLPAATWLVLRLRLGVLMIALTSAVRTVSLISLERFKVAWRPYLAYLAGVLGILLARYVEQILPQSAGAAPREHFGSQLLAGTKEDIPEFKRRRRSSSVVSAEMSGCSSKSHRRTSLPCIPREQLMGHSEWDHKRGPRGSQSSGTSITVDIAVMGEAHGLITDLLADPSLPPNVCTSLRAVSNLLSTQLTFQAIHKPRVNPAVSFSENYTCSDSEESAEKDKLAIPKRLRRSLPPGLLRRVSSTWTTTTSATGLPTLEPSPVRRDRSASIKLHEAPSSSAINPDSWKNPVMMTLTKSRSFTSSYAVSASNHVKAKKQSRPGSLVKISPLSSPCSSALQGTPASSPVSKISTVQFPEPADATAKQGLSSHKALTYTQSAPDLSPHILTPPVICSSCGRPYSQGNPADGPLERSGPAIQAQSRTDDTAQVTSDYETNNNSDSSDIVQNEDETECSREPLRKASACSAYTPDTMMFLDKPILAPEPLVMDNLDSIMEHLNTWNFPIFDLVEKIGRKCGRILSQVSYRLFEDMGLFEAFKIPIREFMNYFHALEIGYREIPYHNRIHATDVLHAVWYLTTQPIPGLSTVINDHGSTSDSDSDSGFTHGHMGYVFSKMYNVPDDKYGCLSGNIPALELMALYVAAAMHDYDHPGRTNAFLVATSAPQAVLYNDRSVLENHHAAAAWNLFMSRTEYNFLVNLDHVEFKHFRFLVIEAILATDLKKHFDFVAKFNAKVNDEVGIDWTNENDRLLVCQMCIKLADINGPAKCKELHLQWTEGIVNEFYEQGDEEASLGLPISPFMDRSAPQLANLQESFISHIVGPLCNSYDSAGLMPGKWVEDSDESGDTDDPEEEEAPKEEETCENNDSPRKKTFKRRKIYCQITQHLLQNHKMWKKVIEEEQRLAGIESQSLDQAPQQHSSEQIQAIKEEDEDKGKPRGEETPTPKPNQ
The experiment can be described thus: Inhibition of cGMP-inhibited phosphodiesterase from porcine coronary arteries. The procedure, abridged: as §1

Experiment [5] deals with T1, Phosphodiesterase 4A. The experiment can be described thus: Inhibition of cAMP specific phosphodiesterase from porcine aorta. The procedure, abridged: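 PDE isozymes (types I–V) separated from porcine aorta. Substrate was [3H]cGMP for types I and V and [3H]cAMP for types II, III and IV, each at 1 μM. Test agents were dissolved in DMSO and diluted in assay buffer over 10^-8 to 10^-4 M, with final DMSO below 0.4% (v/v). IC50 was taken from the log concentration–inhibition curve (at least three points), mean ± SEM of at least three experiments.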

[6] abbreviates: in the assay text read “porcine aorta” for “porcine coronary arteries”.

A word on the EC50: it is the midpoint of the concentration-response curve. Lower therefore signals a more potent agent. For orientation: IC50 means the concentration needed to halve the response being measured.

For the molecule `COc1cc2c(NCc3ccc4c(c3)OCO4)ncnc2c(OC)c1OC`, the EC50 in experiment [1] came out at 1.96 µM. Also, the IC50 in experiment [2] is over 100 µM.
In experiment [3], `Clc1cccc(Nc2nnc(-c3ccccc3)c3ccccc23)c1` had a half-inhibitory concentration (IC50) of 37.2 µM.
For `OCCN(CCO)c1nc(N2CCCCC2)c2nc(N(CCO)CCO)nc(N3CCCCC3)c2n1` [DIPYRIDAMOLE], the IC50 was over 100 µM in experiment [4] (setting [6]) and 6.4 µM in experiment [2].
`COc1ccc(Cc2nccc3cc(OC)c(OC)cc23)cc1OC` [PAPAVERINE]: the results for the IC50 in experiment [4] and in experiment [3] were 0.62 µM and 1.7 µM, respectively.
For the molecule `CCCOc1ccccc1-c1nc2nn[nH]c2c(=O)[nH]1` [ZAPRINAST], the IC50 was over 100 µM in experiment [4] (setting [6]) and 79.6 µM in experiment [5]. The same molecule gave a concentration giving a half-maximal response (EC50) in experiment [1] of 4.75 µM.
